Test results taken from ChEMBL document CHEMBL1250496, “Novel 6,12-disubstituted chrysene as potent anticancer agent: synthesis, in vitro and in vivo study” (Eur J Med Chem, 2010).
pIC50: −log10 of the molar value.

Legend:
[1] = test system: HL-60; assay: Cytotoxicity against human HL60 cells after 72 hrs by MTT assay; type: functional, cell-based; conditions: HL-60, 72 h
Summary of the method: (§1)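 Cells were exposed continuously to drug for 72 h, with dilutions made in RPMI 1640 + 10% FBS and final solvent below 0.625%. Relative growth was read by MTT, and IC50 was reported in μM.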

[2] = test system: HT-29; assay: Cytotoxicity against human HT-29 cells after 72 hrs by MTT assay; type: functional, cell-based; summary of the method: as §1
[3] = test system: PC-3; assay: Cytotoxicity against human PC3 cells after 72 hrs by MTT assay; type: functional, cell-based; summary of the method: as §1
[4] = test system: P388; assay: Cytotoxicity against mouse P388 cells after 72 hrs by MTT assay; type: functional, cell-based; summary of the method: as §1
[5] = Cytotoxicity against human BRO cells after 72 hrs by MTT assay; type: functional, cell-based; summary of the method: as §1
[6] = test system: MCF7; assay: Cytotoxicity against human MCF7 cells after 72 hrs by MTT assay; type: functional, cell-based; summary of the method: as §1
[7] = test system: SK-OV-3; assay: Cytotoxicity against human SKOV3 cells after 72 hrs by MTT assay; type: functional, cell-based; summary of the method: as §1
[8] = test system: Mus musculus; assay: Toxicity in mouse assessed as weight loss at 40 mg/kg, ip; type: organism-based; parameters: dose 40 mg/kg, route intraperitoneal; conditions: in vivo
[9] = test system: SK-OV-3; assay: Antitumor activity against human SKOV3 xenografted in mouse assessed as reduction in tumor volume at 40 mg/kg, ip for 5 days; type: functional; parameters: scale not given: the % may be the effect or the level left; conditions: route intraperitoneal
Summary of the method: (§2)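 Female nu/nu mice, 6-10 weeks old. SKOV-3 cells were harvested at 80% confluence with viability >90% by trypan blue, washed, resuspended in PBS and given i.p. at 0.65 × 10^6 per mouse. Mice were sacrificed at 7 weeks and tumors counted and total volume measured per mouse.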

[10] = test system: SK-OV-3; assay: Antitumor activity against human SKOV3 xenografted in mouse assessed as reduction in tumor number at 40 mg/kg, ip for 5 days; type: functional; parameters: scale not given: the % may be the effect or the level left; conditions: route intraperitoneal; summary of the method: as §2

Compound | pIC50 [1] | pIC50 ([2]; Homo sapiens, HT-29, 72 h) | pIC50 ([3]; Homo sapiens, PC-3, 72 h) | pIC50 ([4]; p388) | pIC50 ([5]; bro) | pIC50 ([6]; Homo sapiens, MCF7, 72 h) | pIC50 ([7]; Homo sapiens, SK-OV-3, 72 h) | pIC50 ([4]; Mus musculus, P388, 72 h) | pIC50 ([5]; Homo sapiens, BRO, 72 h) | pIC50 ([2]; ht-29) | pIC50 ([3]; pc-3) | Activity [8] | Activity [9] | Activity [10] | pIC50 ([6]; mcf7) | pIC50 ([7]; sk-ov-3)
CN1CCN(CCCCNc2cc3c4ccccc4c(NCCCCN4CCN(C)CC4)cc3c3ccccc23)CC1 | 6.05 | 5.68 | 5.92 | 5.77 | 5.42 | 5.77 | 6.05 | – | – | – | – | – | – | – | – | –
c1ccc2c(c1)c(NCCCCN1CCCCC1)cc1c3ccccc3c(NCCCCN3CCCCC3)cc21 | 6.10 | 5.92 | 6.10 | – | – | 5.85 | 5.72 | 5.70 | 5.77 | – | – | – | – | – | – | –
CN1CCN(C(=O)CCC(=O)Nc2cc3c4ccccc4c(NC(=O)CCC(=O)N4CCN(C)CC4)cc3c3ccccc23)CC1 | 4.38 | 4.18 | 4.81 | – | – | 4.12 | 4.14 | 4.01 | 4.24 | – | – | – | – | – | – | –
CN1CCN(CCCCNc2cc3c4ccccc4ccc3c3ccccc23)CC1 | 5.28 | 4.84 | 5.00 | – | – | 5.19 | 5.08 | 4.71 | 4.86 | – | – | – | – | – | – | –
CN1CCN(C(=O)CCC(=O)Nc2cc3c4ccccc4ccc3c3ccccc23)CC1 | 5.02 | 5.03 | 4.74 | – | – | 5.15 | 4.95 | 5.22 | 4.38 | – | – | – | – | – | – | –
CN1CCN(CCCCNc2cc3c4ccccc4c(NCCCCN4CCN(C)CC4)cc3c3ccccc23)CC1.Cl | – | – | – | 6.10 | 6.22 | – | – | – | – | 5.80 | 5.68 | 5% | 47% | 35% | 5.92 | 6.00
O=C(CCC(=O)N1CCCCC1)Nc1cc2c3ccccc3c(NC(=O)CCC(=O)N3CCCCC3)cc2c2ccccc12 | 4.60 | 4.39 | 4.61 | – | – | 4.68 | 4.66 | 4.42 | 4.35 | – | – | – | – | – | – | –
c1ccc2c(c1)ccc1c3ccccc3c(NCCCCN3CCCCC3)cc21 | 5.96 | 5.62 | 5.43 | – | – | 5.64 | 5.36 | 5.66 | 5.47 | – | – | – | – | – | – | –
O=C(CCC(=O)N1CCCCC1)Nc1cc2c3ccccc3ccc2c2ccccc12 | 4.73 | 4.48 | 4.30 | – | – | 4.61 | 4.68 | – | < 4.00 | – | – | – | – | – | – | –
